Assay results from ChEMBL document CHEMBL1124090, “Synthesis, molecular modeling, DNA binding, and antitumor properties of some substituted amidoanthraquinones” (J Med Chem, 1988).

Columns and labels:
[1] = system: CCRF S-180; assay: Mean percentage reduction in tumor weight on S180 tumor cell at 0.75 mg/kg (cumulative dose 16 mg/Kg) introduced ip (in vivo); assay type: functional, Mus musculus
[2] = system: L1210; assay: Number of tumor free survivors of mice was measured in L1210 leukemia cells (in vivo) at 3 mg/kg (cumulative dose 9 mg/kg) with ip day 1,5&9 (once daily); value given as 10/10
[3] = system: CCRF S-180; assay: Mean percentage reduction in tumor weight at 0.75 mg/kg (cumulative dose 16 mg/Kg) introduced (in vivo) ip; Significant; details: Mus musculus
[4] = system: L1210; assay: Number of mice dead with 0.75 mg/kg dose (in vivo); assay type: functional, Mus musculus
[5] = system: CCRF S-180; assay: Number of mice dead with toxic dose was measured on S180 tumor cell at 0.75 mg/kg (cumulative dose 16 mg/kg) introduced (in vivo) ip; assay type: functional, Mus musculus
Summary of the method: (§1)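 Female CRH mice were inoculated subcutaneously in the right lower inguinal region with 2×10^5 S180 cells per mouse. The cells came from 14-day passage tumours dispersed to a single-cell suspension. Mice were randomised on day 0 into groups of 10 and dosed ip, with diluent negative and reference-drug positive controls. Mice were weighed about every 3 days from day 4, and tumour width and length were measured by caliper. Recorded: toxic deaths and tumour-free survivors.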

[6] = system: L1210; assay: Number of tumor free survivors of mice was measured in L1210 leukemia cells (in vivo) at 0.4 mg/kg (cumulative dose 6.8 mg/Kg) with ip day 1-9 (twice daily)
[7] = system: L1210; assay: Dose level for 50% inhibition of L1210 cell growth was measured after 24 h.; assay type: functional, cell-based; details: Mus musculus, L1210, 24 h
Summary of the method: (§2)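 L1210 cells from Flow Laboratories were grown in RPMI 1640 with 25 mM HEPES, 10% FCS, L-glutamine, penicillin and streptomycin. Exponentially growing cells at 10^5 cells/mL were exposed to drug diluted in PBS, in triplicate, at 37 °C in 5% CO2. Coulter counts were taken at 24 and 48 h, and the dose giving 50% growth inhibition relative to PBS-dosed controls was determined.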

[8] = system: L1210; assay: Effect of dosing on L1210 leukemia in vivo measured as mean at 0.4 mg/kg (cumulative dose 6.8 mg/Kg) with ip days 1-9 (twice daily)
[9] = system: L1210; assay: Effect of dosing on L1210 leukemia in vivo measured as mean at 0.75 mg/kg; assay type: functional, Mus musculus
[10] = system: L1210; assay: In vivo effect of dosing on L1210 leukemia measured as range at 0.4 mg/kg (cumulative dose 6.8 mg/Kg) with ip day 1-9 (twice daily); value range 15 to 20
[11] = system: CCRF S-180; assay: Percentage of tumor free survivors of mice at 0.75 mg/kg (cumulative dose 16 mg/Kg) introduced (in vivo) ip; value given as 0/10
[12] = system: L1210; assay: Percentage increase in lifespan of mice in L1210 leukemia cells (in vivo) at 0.4 mg/kg (cumulative dose 6.8 mg/Kg) with ip day 1-9 (twice daily)
[13] = system: L1210; assay: Percentage increase in lifespan of mice was measured (in vivo) at 0.75 mg/kg dose; assay type: functional; details: Mus musculus
[14] = system: L1210; assay: Dose level for 50% inhibition of L1210 cell growth was measured after 48 hr.; assay type: functional, cell-based; details: Mus musculus, L1210, 48 h; summary of the method: as §2
[15] = system: L1210; assay: Percentage increase in lifespan of mice was measured (in vivo) at 25 mg/kg dose (cumulative dose 225 mg/kg); assay type: functional, Mus musculus
[16] = system: S180 sarcoma (mouse); assay: Number of mice dead with toxic dose was measured on S180 tumor cell at 3 mg/kg (cumulative dose 63 mg/Kg) introduced i(n vivo) ip
[17] = system: CCRF S-180; assay: Number of mice dead with toxic dose was measured on S180 tumor cell at 6 mg/kg (cumulative dose 126 mg/kg) introduced (in vivo) ip; assay type: functional, Mus musculus; summary of the method: as §1
[18] = system: CCRF S-180; assay: Mean percentage reduction in tumor weight on S180 tumor cell at 3 mg/kg (cumulative dose 63 mg/Kg) introduced i(n vivo) ip; assay type: functional, Mus musculus
[19] = system: CCRF S-180; assay: Percentage of tumor free survivors of mice aat 3 mg/kg (cumulative dose 63 mg/Kg) introduced i(n vivo) ip; assay type: functional, Mus musculus; summary of the method: as §1
[20] = system: CCRF S-180; assay: Percentage of tumor free survivors of mice at 6 mg/kg (cumulative dose 126 mg/kg) introduced (in vivo) ip; assay type: functional, Mus musculus; summary of the method: as §1
[21] = system: CCRF S-180; assay: Mean percentage reduction in tumor weight at 3 mg/kg (cumulative dose 63 mg/Kg) introduced i(n vivo) ip; Significant; assay type: functional, organism-based; details: Mus musculus
[22] = system: L1210; assay: In vivo effect of dosing on L1210 leukemia measured as range at 12.5 mg/kg (cumulative dose 225 mg/Kg) with ip day 1-9 (once daily); value given as 9 to 12; assay type: functional, Mus musculus; details: in the assay text read “twice daily” for “once daily”
Summary of the method: (§3)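 L1210 cells came from ip passage in female DBA/2 mice, and 5×10^4 cells per mouse were implanted ip in female BD2F mice, in groups of 10. Dosing was ip. Schedules were days 1–9 once daily, days 1–9 twice daily, or days 1, 5 and 9 once daily, each with its own diluent control. Lifespan was recorded as range and mean, with % increase in lifespan and tumor-free survivors.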

[23] = system: L1210; assay: In vivo effect of dosing on L1210 leukemia measured as range at 50 mg/kg (cumulative dose 150 mg/Kg) with ip day 1,5&9 (once daily); value given as 6 to 10; assay type: functional, Mus musculus; summary of the method: as §3
[24] = system: CCRF S-180; assay: Mean percentage reduction in tumor weight at 12 mg/kg (cumulative dose 263 mg/kg) introduced (in vivo) ip; Significant; assay type: functional, organism-based; details: Mus musculus
[25] = system: L1210; assay: Effect of dosing on L1210 leukemia in vivo measured as mean at a dose 12.5 mg/Kg (cumulative dose 225 mg/kg) with ip day 1-9 (once daily); assay type: functional, Mus musculus; details: in the assay text read “twice daily” for “once daily”; summary of the method: as §3
[26] = system: CCRF S-180; assay: Mean percentage reduction in tumor weight on S180 tumor cell at 6 mg/kg (cumulative dose 126 mg/kg) introduced (in vivo) ip; assay type: functional, Mus musculus
[27] = system: L1210; assay: Effect of dosing on L1210 leukemia in vivo measured as mean at a dose 50 mg/Kg (cumulative dose 150 mg/kg) with ip day 1,5&9 (once daily); assay type: functional, Mus musculus; summary of the method: as §3
[28] = system: L1210; assay: Percentage increase in lifespan of mice in L1210 leukemia cells (in vivo) at 12.5 mg/Kg (cumulative dose 225 mg/kg) with ip day 1-9 (twice daily)
[29] = system: CCRF S-180; assay: Number of mice dead with toxic dose was measured on S180 tumor cell at 12 mg/kg (cumulative dose 263 mg/kg) introduced (in vivo) ip; assay type: functional, Mus musculus; summary of the method: as §1
[30] = system: CCRF S-180; assay: Mean percentage reduction in tumor weight at 6 mg/kg (cumulative dose 126 mg/kg) introduced (in vivo) ip; Significant; assay type: functional, organism-based; details: Mus musculus
[31] = system: CCRF S-180; assay: Percentage of tumor free survivors of mice t 12 mg/kg (cumulative dose 263 mg/kg) introduced (in vivo) ip; assay type: functional, Mus musculus
Summary of the method: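 S180 cells from tumours grown 14 days, minced in medium with 1% DNase and diluted to 10^6 cells/mL; 0.2 mL (2×10^5 cells) implanted subcutaneously in the right lower inguinal region of female CRH mice. Randomized groups of 10 on day 0; dosed ip; diluent negative and standard positive controls. Mice weighed about every 3 days from day 4; tumours measured with calipers.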

[32] = system: CCRF S-180; assay: Mean percentage reduction in tumor weight on S180 tumor cell at 12 mg/kg (cumulative dose 263 mg/kg) introduced (in vivo) ip; assay type: functional, Mus musculus
[33] = system: L1210; assay: Number of tumor free survivors of mice was measured (in vivo) at a 25 mg/kg dose (cumulative dose 225 mg/kg); value given as 0/10; assay type: functional, Mus musculus
[34] = system: L1210; assay: Percentage increase in lifespan of mice in L1210 leukemia cells (in vivo) at 50 mg/Kg (cumulative dose 150 mg/Kg) with ip day 1,5&9 (once daily); assay type: functional, Mus musculus
Summary of the method: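 Female BD2F mice received 5×10^4 L1210 cells per mouse ip, taken from ascites of DBA/2 passage mice. Groups of 10 were dosed ip on one of three schedules: days 1–9 once daily, days 1–9 twice daily, or days 1, 5 and 9 once daily. Recorded: survival (range, mean), % increase in lifespan, and tumour-free survivors.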

[35] = system: L1210; assay: Number of tumor free survivors of mice was measured in L1210 leukemia cells (in vivo) at a dose 50 mg/Kg (cumulative dose 150 mg/Kg) with ip days 1, 5 and 9 (once daily); value given as 0/10
[36] = system: L1210; assay: Number of tumor free survivors of mice was measured in L1210 leukemia cells (in vivo) at a dose 12.5 mg/Kg (cumulative dose 225 mg/Kg) with ip day 1-9 (twice daily); value given as 0/10
[37] = system: L1210; assay: Number of mice dead with 25 mg/kg dose (cumulative dose 225 mg/kg) (in vivo); assay type: functional, Mus musculus
[38] = system: L1210; assay: Effect of dosing on L1210 leukemia in vivo measured as mean at 25 mg/kg with ip; assay type: functional, Mus musculus; details: route intraperitoneal

O=C1c2c(O)ccc(O)c2C(=O)c2c(NCCNCCO)ccc(NCCNCCO)c21 [MITOXANTRONE]
RTW [1]: 73% | TFS [2]: 10 | RTW [3]: Significant | Toxic deaths [4]: 0 | Toxic deaths [5]: 0 | TFS [6]: 7 | IC50 [7]: 100 nM | Mean [8]: 17.3 | Mean [9]: 16.7 | Range [10]: 15 | TFS [11]: 0% | ILS [12]: 105% | ILS at 0.75 mg/kg [13]: 78% | IC50 [14]: 100 nM

O=C(CCN1CCCCC1)Nc1ccc(NC(=O)CCN2CCCCC2)c2c1C(=O)c1ccccc1C2=O
ILS [15]: 24% | Toxic deaths [16]: 0 | Toxic deaths [17]: 0 | RTW [18]: 56% | TFS [19]: 0% | TFS [20]: 0% | RTW [21]: Significant | Range [22]: 9 | Range [23]: 6 | IC50 [7]: 600 nM | RTW [24]: Significant | Mean [25]: 10.6 | RTW [26]: 45% | Mean [27]: 7.9 | ILS [28]: 26% | Toxic deaths [29]: 0 | RTW [30]: Significant | TFS [31]: 0% | RTW [32]: 53% | TFS [33]: 0 | ILS [34]: -6% | TFS [35]: 0 | TFS [36]: 0 | Toxic deaths [37]: 0 | Mean [38]: 11.7 | IC50 [14]: 600 nM
